# Assay results reported in ChEMBL document CHEMBL5724801, “EUbOPEN Chemogenomics Library - Multiplex” (2024).
# Values joined by “and” are separate entries in the source; they are usually repeats but may differ in a detail not shown here. Identical values can stand only once.
# Test system: U2OS
# Assay: Multiplex assay against U2OS
# Assay type: toxicity, cell-based
# Conditions: human
# Summary of the method: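 Per cents of healthy-nucleus cells form the tubulin, mitochondrial-mass and membrane-permeability phenotype values. Live cells were stained at seeding with Hoechst33342, BioTracker Green Microtubule Cytoskeleton Dye, MitoTracker Red and Annexin V Alexa Fluor 680. After compound addition they were imaged on a CQ1 microscope at 37°C and 5% CO2, and CellPathfinder machine-learning gating split them into Hoechst high-intensity objects or normal cells, normal cells into healthy, pyknosed or fragmented nuclei, and pyknosed cells into mitotic or apoptotic.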
# [1] = 12 h, 1 µM, compound concentration 1 uM
# [2] = 12 h, 10 µM, compound concentration 10 uM
# [3] = 24 h, 1 µM, compound concentration 1 uM
# [4] = 24 h, 10 µM, compound concentration 10 uM
# [5] = 48 h, 1 µM, compound concentration 1 uM
# [6] = 48 h, 10 µM, compound concentration 10 uM
smiles,measurement,setting,value
CCCCC[C@H](O)/C=C/[C@H]1[C@H](O)CC(=O)[C@@H]1CCCCCCC(=O)O [ALPROSTADIL],Population Apoptotic (%),[1],100% and 77%
same,Population Fragmented Nuclei (%),[1],31% and 11%
same,Population Healthy Nuclei (%),[1],62% and 81%
same,Population Hoechst High Intensity Objects (%),[1],1% and 0%
same,Population Membrane Permeable-Phenotype (%),[1],4% and 9%
same,Population Mitochondria Different-Phenotype (%),[1],2% and 5%
same,Population Mitotic Cells (%),[1],0% and 22%
same,Population Normal (%),[1],98% and 100%
same,Population Pyknosed Nuclei (%),[1],6%
same,Population Tubulin-Different-Phenotype (%),[1],2% and 6%
same,Total Cell Count,[1],219 and 132
same,Population Apoptotic (%),[2],71% and 77%
same,Population Fragmented Nuclei (%),[2],23% and 15%
same,Population Healthy Nuclei (%),[2],69% and 75%
same,Population Hoechst High Intensity Objects (%),[2],1% and 2%
same,Population Membrane Permeable-Phenotype (%),[2],1% and 5%
same,Population Mitochondria Different-Phenotype (%),[2],0% and 3%
same,Population Mitotic Cells (%),[2],28% and 22%
same,Population Normal (%),[2],98% and 97%
same,Population Pyknosed Nuclei (%),[2],6% and 8%
same,Population Tubulin-Different-Phenotype (%),[2],0% and 5%
same,Total Cell Count,[2],222 and 104
same,Population Apoptotic (%),[3],91% and 87%
same,Population Fragmented Nuclei (%),[3],25% and 14%
same,Population Healthy Nuclei (%),[3],65% and 75%
same,Population Hoechst High Intensity Objects (%),[3],1% and 0%
same,Population Membrane Permeable-Phenotype (%),[3],5% and 8%
same,Population Mitochondria Different-Phenotype (%),[3],2% and 4%
same,Population Mitotic Cells (%),[3],8% and 12%
same,Population Normal (%),[3],98% and 99%
same,Population Pyknosed Nuclei (%),[3],9%
same,Population Tubulin-Different-Phenotype (%),[3],3%
same,Total Cell Count,[3],263 and 166
same,Population Apoptotic (%),[4],94% and 100%
same,Population Fragmented Nuclei (%),[4],19% and 12%
same,Population Healthy Nuclei (%),[4],74% and 76%
same,Population Hoechst High Intensity Objects (%),[4],1% and 0%
same,Population Membrane Permeable-Phenotype (%),[4],5% and 4%
same,Population Mitochondria Different-Phenotype (%),[4],0% and 2%
same,Population Mitotic Cells (%),[4],5% and 0%
same,Population Normal (%),[4],98% and 99%
same,Population Pyknosed Nuclei (%),[4],6% and 10%
same,Population Tubulin-Different-Phenotype (%),[4],3% and 1%
same,Total Cell Count,[4],271 and 131
same,Population Apoptotic (%),[5],87% and 95%
same,Population Fragmented Nuclei (%),[5],22% and 18%
same,Population Healthy Nuclei (%),[5],68% and 71%
same,Population Hoechst High Intensity Objects (%),[5],2% and 3%
same,Population Membrane Permeable-Phenotype (%),[5],4% and 6%
same,Population Mitochondria Different-Phenotype (%),[5],2% and 5%
same,Population Mitotic Cells (%),[5],12% and 4%
same,Population Normal (%),[5],97% and 96%
same,Population Pyknosed Nuclei (%),[5],9%
same,Population Tubulin-Different-Phenotype (%),[5],2% and 6%
same,Total Cell Count,[5],367 and 236
same,Population Apoptotic (%),[6],88% and 100%
same,Population Fragmented Nuclei (%),[6],13% and 11%
same,Population Healthy Nuclei (%),[6],76% and 77%
same,Population Hoechst High Intensity Objects (%),[6],0% and 2%
same,Population Membrane Permeable-Phenotype (%),[6],4% and 6%
same,Population Mitochondria Different-Phenotype (%),[6],0% and 1%
same,Population Mitotic Cells (%),[6],11% and 0%
same,Population Normal (%),[6],99% and 97%
same,Population Pyknosed Nuclei (%),[6],10%
same,Population Tubulin-Different-Phenotype (%),[6],3% and 4%
same,Total Cell Count,[6],362 and 165
COC(c1ccccc1)(c1ccccc1)[C@H](Oc1nc(C)cc(C)n1)C(=O)O [AMBRISENTAN],Population Apoptotic (%),[1],95% and 100%
same,Population Fragmented Nuclei (%),[1],26% and 21%
same,Population Healthy Nuclei (%),[1],62% and 72%
same,Population Hoechst High Intensity Objects (%),[1],2%
same,Population Membrane Permeable-Phenotype (%),[1],3% and 8%
same,Population Mitochondria Different-Phenotype (%),[1],0% and 3%
same,Population Mitotic Cells (%),[1],4% and 0%
same,Population Normal (%),[1],97%
same,Population Pyknosed Nuclei (%),[1],10% and 5%
same,Population Tubulin-Different-Phenotype (%),[1],1%
same,Total Cell Count,[1],209 and 87
same,Population Apoptotic (%),[2],61% and 100%
same,Population Fragmented Nuclei (%),[2],28% and 19%
same,Population Healthy Nuclei (%),[2],63% and 72%
same,Population Hoechst High Intensity Objects (%),[2],2% and 0%
same,Population Membrane Permeable-Phenotype (%),[2],4%
same,Population Mitochondria Different-Phenotype (%),[2],2% and 0%
same,Population Normal (%),[2],97% and 99%
same,Population Pyknosed Nuclei (%),[2],7%
same,Population Tubulin-Different-Phenotype (%),[2],1% and 0%
same,Total Cell Count,[2],232 and 104
same,Population Apoptotic (%),[3],95% and 100%
same,Population Fragmented Nuclei (%),[3],27% and 23%
same,Population Healthy Nuclei (%),[3],63% and 66%
same,Population Hoechst High Intensity Objects (%),[3],0%
same,Population Membrane Permeable-Phenotype (%),[3],4% and 1%
same,Population Mitochondria Different-Phenotype (%),[3],1% and 2%
same,Population Mitotic Cells (%),[3],4% and 0%
same,Population Normal (%),[3],99%
same,Population Pyknosed Nuclei (%),[3],8% and 10%
same,Population Tubulin-Different-Phenotype (%),[3],1%
same,Total Cell Count,[3],248 and 111
same,Population Apoptotic (%),[4],84% and 80%
same,Population Fragmented Nuclei (%),[4],25% and 13%
same,Population Healthy Nuclei (%),[4],65% and 77%
same,Population Hoechst High Intensity Objects (%),[4],1% and 0%
same,Population Membrane Permeable-Phenotype (%),[4],7%
same,Population Mitochondria Different-Phenotype (%),[4],2%
same,Population Mitotic Cells (%),[4],16% and 20%
same,Population Normal (%),[4],98% and 100%
same,Population Pyknosed Nuclei (%),[4],9% and 8%
same,Population Tubulin-Different-Phenotype (%),[4],3% and 5%
same,Total Cell Count,[4],273 and 115
same,Population Apoptotic (%),[5],89% and 93%
same,Population Fragmented Nuclei (%),[5],17%
same,Population Healthy Nuclei (%),[5],70% and 72%
same,Population Hoechst High Intensity Objects (%),[5],2%
same,Population Membrane Permeable-Phenotype (%),[5],2% and 0%
same,Population Mitochondria Different-Phenotype (%),[5],1%
same,Population Mitotic Cells (%),[5],10% and 6%
same,Population Normal (%),[5],97%
same,Population Pyknosed Nuclei (%),[5],11% and 10%
same,Population Tubulin-Different-Phenotype (%),[5],0%
same,Total Cell Count,[5],333 and 151
same,Population Apoptotic (%),[6],87% and 81%
same,Population Fragmented Nuclei (%),[6],21% and 13%
same,Population Healthy Nuclei (%),[6],68% and 79%
same,Population Hoechst High Intensity Objects (%),[6],3% and 0%
same,Population Membrane Permeable-Phenotype (%),[6],4% and 2%
same,Population Mitochondria Different-Phenotype (%),[6],2% and 0%
same,Population Mitotic Cells (%),[6],12% and 18%
same,Population Normal (%),[6],96% and 100%
same,Population Pyknosed Nuclei (%),[6],10% and 6%
same,Population Tubulin-Different-Phenotype (%),[6],3% and 2%
same,Total Cell Count,[6],388 and 174
